In publication PMC7439439 (Science Advances, 2020):
Read-outs that look alike come from different tables or passages of the source.

Experiments:
[1] = tested on: luciferase-tagged SF8628 flank tumors; experiment: Flank model of DIPG, intraperitoneal treatment; format: in vivo, athymic-nude mice
Outline: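 Athymic-nude mice received subcutaneous right-flank implants of 40-mm3 chunks of luciferase-tagged SF8628 tumours grown in other nude mice. Tumour presence was confirmed by luciferase scan at 1 week. Dosing began at a mean caliper volume of 140 mm3: reference HDAC inhibitor 10 mg/kg, test compound 12 mg/kg (molecular-weight adjusted), or vehicle (10% DMSO, 36% PEG, 54% PBS). Dosing stopped at 1500 mm3 or euthanasia end points. Tumours were harvested on the last treatment day for acetylated-H3 immunoblot with GAPDH as loading control.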

[2] = tested on: SF8628 orthotopic DIPG tumors; experiment: Orthotopic SF8628 xenograft, histology after treatment; format: in vivo, SCID mice
Outline: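 NOD/SCID mice received 1 million luciferase-transduced SF8628 cells stereotactically into the pons (1.0 mm right, 0.5 mm posterior, 5.0 mm deep from lambda). Treatment started 21–24 days later over 2 weeks, using four CED infusions about 72 h apart, each over 6 min at 1.67 μl/min. Brains were then harvested. Nuclei on H&E and Ki67+ nuclei were counted on ≥5 40× fields. Apoptosis index was Cc3+ cells divided by tumour area × cellularity. H3Ac+ nuclei were counted per 10× field after colour deconvolution, Gaussian blur and thresholding.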

RCAS-based DIPG tumors = experiment: Survival study in tumor-bearing RCAS mice; format: in vivo
Outline: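 DIPG was induced in 3–5-day-old Ntva/p53fl/fl pups by pontine injection of DF1 cells carrying RCAS-PDGFB, H3K27M-GFP, CRE and luciferase. From day 21–24, over 2 weeks, mice received one of: intraperitoneal 10 mg/kg in 10% DMSO/36% PEG/54% PBS; intraperitoneal vehicle; or one or four CEDs of 10 μl, 100 μM in 1% DMSO/PBS (or vehicle), 72 h apart, each over 6 min. End point was ≥10% weight loss on two consecutive measurements, or other end points. Survival was analysed by log-rank.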

Safety in mice = format: in vivo
[3] = 11 patients, oral formulation; cited from earlier work
[4] = primate studies, oral delivery; cited from earlier work
[5] = four CED doses at 72-hour intervals

Structure (SMILES): Cc1[nH]c2ccccc2c1CCNCc1ccc(/C=C/C(=O)NO)cc1 [panobinostat]
- H3Ac in tumors by Western blotting ([1]; animals sacrificed on the last day of treatment): recovery of H3Ac
- tumor growth compared to vehicle ([1]; caliper tumor volume, daily intraperitoneal for 2 weeks): slowed down tumor growth
- H3Ac in tumor cells versus intraperitoneal vehicle [2, 5]: increase in H3Ac in tumor cells
- Ki67+ cycling cells versus vehicle [2, 5]: decrease in overall Ki67^+ cycling cells
- apoptotic cell death, cleaved caspase-3 positive cells [2, 5]: increase in apoptotic cell death
- tumor cellularity versus vehicle ([2]; four CED doses at 72-hour intervals, H&E): decrease in tumor cellularity
- histological effects (cellularity, Ki67, Cc3, H3Ac) ([2]; systemic treatment): failed to achieve any of these results
- median survival (RCAS-based DIPG tumors; 4× CED, 10 μl 100 μM, 72 hours apart): 63 days
- median survival (RCAS-based DIPG tumors; intraperitoneally, 10 mg/kg, over 2 weeks): 35 days
- median survival (RCAS-based DIPG tumors; single CED session, 10 μl 100 μM): 37.5 days
- toxicity after systemic injections (Safety in mice): significant toxicities including weight loss
- detection in CSF [3]: not detected
- detection in CSF [4]: failed at detecting significant amounts
